Experimental data as given in ChEMBL document CHEMBL4229337, “Design, synthesis and biological evaluation of 1-hydroxy-2-phenyl-4-pyridyl-1H-imidazole derivatives as xanthine oxidase inhibitors” (Eur J Med Chem, 2018).

The molecules below were run against T1, Xanthine dehydrogenase/oxidase (Bos taurus, UniProt P80457) (assay: Inhibition of bovine xanthine oxidase assessed as reduction in uric acid formation using xanthine as substrate preincubated for 15 mins followed by substrate addition by spectrophotometric analysis). Settings: not given; call rule not given here.
How it was run: (§1)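 XO (15 U/L) in 0.1 M sodium pyrophosphate buffer pH 8.3 with 0.3 mM Na₂EDTA, preincubated 15 min with test compound; reaction started by adding 64 μM xanthine. Inhibition read as lowered uric acid concentration, in triplicate. Single-point screen at 10 µg/mL; compounds above 50% inhibition were then run over a wide concentration range to derive IC₅₀.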

T1 sequence (P80457 whole entry): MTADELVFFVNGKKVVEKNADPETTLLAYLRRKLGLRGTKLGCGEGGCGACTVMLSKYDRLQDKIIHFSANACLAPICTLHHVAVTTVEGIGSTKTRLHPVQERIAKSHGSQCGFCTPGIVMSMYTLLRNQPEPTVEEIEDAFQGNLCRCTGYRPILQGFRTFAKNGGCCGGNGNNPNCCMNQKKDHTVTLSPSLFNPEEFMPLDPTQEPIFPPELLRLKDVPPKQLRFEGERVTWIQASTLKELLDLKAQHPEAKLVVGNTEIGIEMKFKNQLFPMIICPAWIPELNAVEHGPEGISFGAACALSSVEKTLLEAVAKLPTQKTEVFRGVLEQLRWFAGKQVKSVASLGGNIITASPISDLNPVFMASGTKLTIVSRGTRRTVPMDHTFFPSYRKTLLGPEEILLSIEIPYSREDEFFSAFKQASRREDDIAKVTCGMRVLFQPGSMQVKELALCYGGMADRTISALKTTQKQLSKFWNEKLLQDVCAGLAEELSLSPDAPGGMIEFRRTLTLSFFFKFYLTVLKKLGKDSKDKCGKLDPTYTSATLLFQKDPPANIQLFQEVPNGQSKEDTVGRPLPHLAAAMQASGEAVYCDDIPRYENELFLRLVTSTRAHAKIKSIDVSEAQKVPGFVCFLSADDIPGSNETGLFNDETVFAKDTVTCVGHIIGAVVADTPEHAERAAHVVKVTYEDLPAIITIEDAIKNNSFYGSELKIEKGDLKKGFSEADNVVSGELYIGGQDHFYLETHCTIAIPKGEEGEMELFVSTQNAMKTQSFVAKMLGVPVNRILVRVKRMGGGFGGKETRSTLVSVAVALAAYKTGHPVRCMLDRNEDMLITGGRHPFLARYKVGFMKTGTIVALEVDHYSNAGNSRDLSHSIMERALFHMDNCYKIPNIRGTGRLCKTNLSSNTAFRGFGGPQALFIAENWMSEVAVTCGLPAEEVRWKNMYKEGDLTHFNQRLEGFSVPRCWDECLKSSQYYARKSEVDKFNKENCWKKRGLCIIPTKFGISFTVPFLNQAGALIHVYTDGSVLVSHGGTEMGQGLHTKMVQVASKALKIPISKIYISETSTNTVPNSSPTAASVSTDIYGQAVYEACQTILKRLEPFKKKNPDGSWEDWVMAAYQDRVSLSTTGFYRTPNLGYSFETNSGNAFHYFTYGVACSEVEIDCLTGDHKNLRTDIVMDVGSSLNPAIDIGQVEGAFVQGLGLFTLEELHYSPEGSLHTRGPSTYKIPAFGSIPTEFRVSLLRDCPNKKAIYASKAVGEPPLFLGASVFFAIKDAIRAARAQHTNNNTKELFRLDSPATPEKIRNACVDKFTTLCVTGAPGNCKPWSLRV

SMILES | pIC50 | IC50 [µM]
N#Cc1cc(-n2cc(-c3ccncc3)nn2)ccc1OC1CCCC1 | 5.17 | 
N#Cc1cc(-n2cc(-c3ccncc3)nn2)ccc1OCc1ccccc1 | 4.35 | 
CCC(C)Oc1ccc(-n2cc(-c3ccncc3)nn2)cc1C#N (configuration not stated) | 4.74 | 
COc1ccc(COc2ccc(-n3cc(-c4ccncc4)nn3)cc2C#N)cc1 | 4.63 | 
CC(C)Oc1ccc(-n2cc(-c3ccncc3)nn2)cc1C#N | 4.6 | 
CCCCOc1ccc(-n2cc(-c3ccncc3)nn2)cc1C#N | 4.68 | 
CC(C)CCOc1ccc(-n2cc(-c3ccncc3)nn2)cc1C#N | 5.09 | 
CCCCCOc1ccc(-n2cc(-c3ccncc3)nn2)cc1C#N | 4.79 | 
CCOC(=O)c1cc(-c2nnc(-c3ccnc(C)c3)[nH]2)ccc1OCC(C)C | 7.7 | 
COCCOCCOc1ccc(-c2nc(-c3ccnc(C)c3)n[nH]2)cc1C#N | 7.51 | 
Cc1cc(-c2nc(-c3ccc(OCC(C)C)c([N+](=O)[O-])c3)n[nH]2)ccn1 | 8 | 
COCCOCOc1ccc(-c2nc(-c3ccnc(C)c3)n[nH]2)cc1C#N | 7.62 | 
CCCCOCCOCCOc1ccc(-c2nnc(-c3ccnc(C)c3)[nH]2)cc1C#N | 7.59 | 
Cc1cc(-c2nnc(-c3ccc(OCCOCCOCCCl)c(C#N)c3)[nH]2)ccn1 | 7.68 | 
Cc1cc(-c2n[nH]c(-c3ccc(O)c(C#N)c3)n2)ccn1 | 7.37 | 
CC(C)COc1ccc(-c2nnc(-c3ccnc(Cl)c3)[nH]2)cc1[N+](=O)[O-] | 8 | 
Cc1cc(-c2n[nH]c(-c3ccc(OCC4COC(C)(C)O4)c(C#N)c3)n2)ccn1 (configuration not stated) | 7.22 | 
N#Cc1cc(-c2n[nH]c(-c3ccncc3)n2)ccn1 [TOPIROXOSTAT] |  | 0.0048

Second part, the molecule after the results:

pIC50 | IC50 [µM] | SMILES
5.02 | 9.62 | C=CCOc1ccc(-c2nc(-c3cccnc3)cn2O)cc1C#N
6.19 | 0.64 | CC(C)CCOc1ccc(-c2nc(-c3ccncc3)cn2O)cc1C#N
4.99 | 10.3 | CC(C)COc1ccc(-c2nc(-c3cccnc3)cn2O)cc1C#N
4.81 | 15.4 | COc1ccc(-c2nc(-c3ccncc3)cn2O)cc1C#N
5.17 | 6.73 | CC(C)CCOc1ccc(-c2nc(-c3cccnc3)cn2O)cc1C#N
5.36 | 4.35 | CCC(C)Oc1ccc(-c2nc(-c3ccncc3)cn2O)cc1C#N (configuration not stated)
5.32 | 4.75 | CC(C)Oc1ccc(-c2nc(-c3ccncc3)cn2O)cc1C#N
7.62 |  | COCOc1ccc(-c2nc(-c3ccnc(C)c3)n[nH]2)cc1C#N
6.96 |  | Cc1cc(-c2nnc(-c3ccc(OCC(=O)O)c(C#N)c3)[nH]2)ccn1
7.4 |  | Cc1cc(-c2n[nH]c(-c3ccc(OCCO)c(C#N)c3)n2)ccn1
7.19 |  | COCCOc1ccc(-c2nc(-c3ccnc(C)c3)n[nH]2)cc1C#N
7.77 |  | Cc1cc(-c2n[nH]c(-c3ccc(OCC(C)C)c(C#N)c3)n2)ccn1
5.23 |  | CC(C)COc1ccc(-c2nc(-c3cccnc3)n[nH]2)cc1[N+](=O)[O-]

Same assay, conditions: cattle

inhibition (INH) | SMILES
Dose-dependent effect | CC(C)CCOc1ccc(-c2nc(-c3ccncc3)cn2O)cc1C#N

These molecules were tested against T1, Xanthine dehydrogenase/oxidase (assay: Mixed-type inhibition of bovine xanthine oxidase assessed as reduction in uric acid formation using xanthine as substrate preincubated for 15 mins followed by substrate addition by spectrophotometry based Lineweaver-Burk plot analysis). Settings: cattle.

inhibition (INH) | SMILES
Active | CC(C)CCOc1ccc(-c2nc(-c3ccncc3)cn2O)cc1C#N

Each molecule was assayed against T1, Xanthine dehydrogenase/oxidase (assay: Inhibition of bovine xanthine oxidase assessed as reduction in uric acid formation at 10 ug/ml using xanthine as substrate preincubated for 15 mins followed by substrate addition by spectrophotometric analysis). Settings: cattle.
How it was run: as §1

inhibition (INH) [%] | SMILES
< 50 | N#Cc1cccc(-c2nc(-c3cccnc3)cn2O)c1
< 50 | CC(C)COc1ccc(-c2nc(-c3ccncc3)cn2O)cc1C#N
< 50 | N#Cc1cccc(-c2nc(-c3ccncc3)cn2O)c1
< 50 | CC(C)Oc1ccc(-c2nc(-c3cccnc3)cn2O)cc1C#N
< 50 | C=CCOc1ccc(-c2nc(-c3ccncc3)cn2O)cc1C#N
< 50 | CCC(C)Oc1ccc(-c2nc(-c3cccnc3)cn2O)cc1C#N (configuration not stated)
< 50 | COc1ccc(-c2nc(-c3cccnc3)cn2O)cc1C#N
